Reference: ChEMBL document CHEMBL1152454, “Novel plasmid-mediated 16S rRNA m1A1408 methyltransferase, NpmA, found in a clinically isolated Escherichia coli strain resistant to structurally diverse aminoglycosides” (2007)
Converted amounts (≈) assume the structure as drawn. The source made the active and inactive calls. The rule behind the calls is not given here.

Tests used:
Escherichia coli [1] = test: Antibacterial activity against Escherichia coli JM109 carrying pMCL210 by agar dilution method; assay type: functional
How it was run: (§1)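 Minimal inhibitory concentration (MIC) by agar dilution on Mueller-Hinton agar, following the CLSI protocol. Strains were routinely grown in LB broth at 37°C with shaking.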

Escherichia coli [2] = test: Antibacterial activity against Escherichia coli isolate ARS3 carrying pARS3 by agar dilution method; assay type: functional; how it was run: as §1
Escherichia coli [3] = test: Antibacterial activity against Escherichia coli CSH-2 by agar dilution method; assay type: functional; how it was run: as §1
Escherichia coli [4] = test: Antibacterial activity against Escherichia coli CSH-2 carrying Escherichia coli ARS3 pARS3 by agar dilution method; assay type: functional; how it was run: as §1
Escherichia coli [5] = test: Antibacterial activity against Escherichia coli JM109 carrying pMCL-BE by agar dilution method; assay type: functional; how it was run: as §1
Escherichia coli [6] = test: Antibacterial activity against Escherichia coli (DE3)pLysS carrying pCold-IV by microdilution susceptibility test; assay type: functional
Escherichia coli [7] = test: Antibacterial activity against Escherichia coli (DE3)pLysS carrying pCold-NpmA by microdilution susceptibility test; assay type: functional
Nucleic Acid [8] = test: Binding affinity to 16S rRNA G1494(N7) position in A1408-methylated Escherichia coli JM109 30S sunit at 100 uM by footprint assay; assay type: nucleic-acid assay
How it was run: (§2)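 Aminoglycoside (1–1,000 μM final) was added, 37°C 30 min, then ice 10 min. DMS modification followed at 37°C for 10 min, then quench and rRNA extraction. G1494 protection was read by primer extension.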

Nucleic Acid [9] = test: Binding affinity to 16S rRNA G1494(N7) position in wild type Escherichia coli JM109 30S sunit at 1000 uM by footprint assay; assay type: nucleic-acid assay; how it was run: as §2
Nucleic Acid [10] = test: Binding affinity to 16S rRNA G1494(N7) position in wild type Escherichia coli JM109 30S sunit at 100 uM by footprint assay; assay type: nucleic-acid assay; how it was run: as §2
Nucleic Acid [11] = test: Binding affinity to 16S rRNA G1494(N7) position in A1408-methylated Escherichia coli JM109 30S sunit at 1000 uM by footprint assay; assay type: nucleic-acid assay; how it was run: as §2
Nucleic Acid [12] = test: Binding affinity to 16S rRNA G1494(N7) position in A1408-methylated Escherichia coli JM109 30S sunit by footprint assay; assay type: nucleic-acid assay
How it was run: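 Aminoglycoside added (final 1 μM to 1,000 μM) for 30 min at 37°C, then 10 min on ice. DMS probing for 10 min at 37°C. The G1494 footprint was read by reverse-transcriptase primer extension.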

Row | Compound | MIC (Escherichia coli [1]) [µg/mL] | MIC (Escherichia coli [2]) [µg/mL] | MIC (Escherichia coli [3]) [µg/mL] | MIC (Escherichia coli [4]) [µg/mL] | MIC (Escherichia coli [5]) [µg/mL] | MIC (Escherichia coli [6]) [µg/mL] | MIC (Escherichia coli [7]) [µg/mL] | Activity (Nucleic Acid [8]) | Activity (Nucleic Acid [9]) | Activity (Nucleic Acid [10]) | Activity (Nucleic Acid [11]) | Activity (Nucleic Acid [12])
1 | CN[C@H]1C[C@@H](N)[C@H](O)[C@@H](O[C@@H]2O[C@H](CO)[C@H](O)[C@H]3O[C@@]4(O[C@H]23)O[C@H]([C@H](N)CO)[C@H](O)[C@H](O)[C@H]4O)[C@@H]1O | 32 (≈ 60.7 µM) | 128 (≈ 243 µM) | 16 (≈ 30.3 µM) | 16 (≈ 30.3 µM) | 32 (≈ 60.7 µM) | – | – | – | – | – | – | –
2 | NCC[C@H](O)C(=O)N[C@@H]1C[C@H](N)[C@@H](O[C@H]2O[C@H](CN)[C@@H](O)[C@H](O)[C@H]2O)[C@H](O)[C@H]1O[C@H]1O[C@H](CO)[C@@H](O)[C@H](N)[C@H]1O [AMIKACIN] | 0.5 (≈ 0.854 µM) | 256 (≈ 437 µM) | 0.13 (≈ 0.222 µM) | 16 (≈ 27.3 µM) | 32 (≈ 54.6 µM) | – | – | – | – | – | – | –
3 | CN[C@@H]1[C@@H](O[C@H]2O[C@H](CO)[C@@H](N)[C@H](O)[C@H]2O)OC2C[C@@H](N)[C@@H](O[C@H]3[C@H](O)[C@@H](O)[C@H](N)C[C@@H]3N)OC2[C@@H]1O (stereo not given in full) [APRAMYCIN] | 2 (≈ 3.71 µM) | > 256 | 1 (≈ 1.85 µM) | > 256 | > 256 | 3.9 (≈ 7.23 µM) | > 1000 | – | – | – | – | –
4 | NCC[C@H](O)C(=O)N[C@@H]1C[C@H](N)[C@@H](O[C@H]2O[C@H](CN)CC[C@H]2N)[C@H](O)[C@H]1O[C@H]1O[C@H](CO)[C@@H](O)[C@H](N)[C@H]1O [ARBEKACIN] | 0.25 (≈ 0.452 µM) | 64 (≈ 116 µM) | 0.13 (≈ 0.235 µM) | 4 (≈ 7.24 µM) | 4 (≈ 7.24 µM) | – | – | – | – | – | – | –
5 | NC[C@@H]1CC[C@@H](N)[C@@H](O[C@H]2[C@H](O)[C@@H](O[C@H]3O[C@H](CO)[C@@H](O)[C@H](N)[C@H]3O)[C@H](N)C[C@@H]2N)O1 [DIBEKACIN] | 0.25 (≈ 0.554 µM) | > 256 | 0.13 (≈ 0.288 µM) | 128 (≈ 283 µM) | 128 (≈ 283 µM) | – | – | – | – | – | – | –
6 | NC[C@@H]1O[C@H](O[C@H]2[C@@H](O)[C@H](O[C@@H]3[C@@H](O)[C@H](N)C[C@H](N)[C@H]3O[C@H]3O[C@H](CN)[C@@H](O)[C@H](O)[C@H]3N)O[C@@H]2CO)[C@H](N)[C@@H](O)[C@@H]1O [FRAMYCETIN] | 0.25 (≈ 0.407 µM) | > 256 | 0.13 (≈ 0.212 µM) | 64 (≈ 104 µM) | 64 (≈ 104 µM) | – | – | inactive | Active | Active | inactive | –
7 | CN[C@@H]1[C@@H](O)[C@@H](O[C@@H]2[C@@H](O)[C@H](O[C@H]3O[C@H](CN)[C@@H](O)[C@H](O)[C@H]3O)[C@@H](N)C[C@H]2NC(=O)[C@@H](O)CN)OC[C@]1(C)O [ISEPAMICIN] | 0.13 (≈ 0.228 µM) | > 256 | 0.13 (≈ 0.228 µM) | 64 (≈ 112 µM) | 128 (≈ 225 µM) | – | – | – | – | – | – | –
8 | NC[C@H]1O[C@H](O[C@H]2[C@H](O)[C@@H](O[C@H]3O[C@H](CO)[C@@H](O)[C@H](N)[C@H]3O)[C@H](N)C[C@@H]2N)[C@H](O)[C@@H](O)[C@@H]1O [KANAMYCIN] | 0.5 (≈ 1.03 µM) | > 256 | 0.25 (≈ 0.516 µM) | > 256 | > 256 | – | – | – | – | – | – | –
9 | NC[C@@H]1O[C@H](O[C@H]2[C@@H](O)[C@H](O[C@@H]3[C@@H](O)[C@H](N)C[C@H](N)[C@H]3O[C@H]3O[C@H](CO)[C@@H](O)C[C@H]3N)O[C@@H]2CO)[C@H](N)[C@@H](O)[C@@H]1O[C@H]1O[C@H](CO)[C@@H](O)[C@H](O)[C@@H]1O [LIVIDOMYCIN] | 2 (≈ 2.63 µM) | 256 (≈ 336 µM) | 0.5 (≈ 0.656 µM) | 16 (≈ 21 µM) | 32 (≈ 42 µM) | – | – | – | – | – | – | –
10 | CCN[C@@H]1C[C@H](N)[C@@H](O[C@H]2OC(CN)=CC[C@H]2N)[C@H](O)[C@H]1O[C@H]1OC[C@](C)(O)[C@H](NC)[C@H]1O [NETILMICIN] | 0.13 (≈ 0.273 µM) | > 256 | ≤ 0.06 | > 256 | > 256 | – | – | – | – | – | – | –
11 | NC[C@@H]1O[C@H](O[C@H]2[C@@H](O)[C@H](O[C@@H]3[C@@H](O)[C@H](N)C[C@H](N)[C@H]3O[C@H]3O[C@H](CO)[C@@H](O)[C@H](O)[C@H]3N)O[C@@H]2CO)[C@H](N)[C@@H](O)[C@@H]1O [PAROMOMYCIN] | 1 (≈ 1.62 µM) | 64 (≈ 104 µM) | 0.5 (≈ 0.812 µM) | 4 (≈ 6.5 µM) | 4 (≈ 6.5 µM) | – | – | – | – | – | – | –
12 | NC[C@H]1O[C@H](O[C@H]2[C@H](O[C@@H]3O[C@H](CO)[C@@H](O)[C@H]3O)[C@@H](O)[C@H](N)C[C@@H]2N)[C@H](N)[C@@H](O)[C@@H]1O [RIBOSTAMYCIN] | 0.5 (≈ 1.1 µM) | > 256 | 0.25 (≈ 0.55 µM) | > 256 | > 256 | – | – | inactive | Active | Active | inactive | –
13 | CN[C@@H]1[C@@H](O)[C@@H](O[C@@H]2[C@@H](O)[C@H](O[C@H]3OC(CN)=CC[C@H]3N)[C@@H](N)C[C@H]2N)OC[C@]1(C)O [SISOMICIN] | 0.13 (≈ 0.29 µM) | > 256 | ≤ 0.06 | > 256 | 256 (≈ 572 µM) | – | – | – | – | – | – | –
14 | CN[C@@H]1[C@H](O)[C@H](NC)[C@H]2O[C@@]3(O)C(=O)C[C@@H](C)O[C@H]3O[C@@H]2[C@H]1O [SPECTINOMYCIN] | 16 (≈ 48.1 µM) | > 256 | 16 (≈ 48.1 µM) | > 256 | 16 (≈ 48.1 µM) | – | – | – | – | – | – | –
15 | CN[C@@H]1[C@H](O[C@H]2[C@H](O[C@H]3[C@H](O)[C@@H](O)[C@H](N=C(N)N)[C@@H](O)[C@@H]3N=C(N)N)O[C@@H](C)[C@]2(O)C=O)O[C@@H](CO)[C@H](O)[C@H]1O [STREPTOMYCIN] | 1 (≈ 1.72 µM) | 128 (≈ 220 µM) | 1 (≈ 1.72 µM) | 32 (≈ 55 µM) | 1 (≈ 1.72 µM) | – | – | – | – | – | – | –
16 | NC[C@H]1O[C@H](O[C@H]2[C@H](O)[C@@H](O[C@H]3O[C@H](CO)[C@@H](O)[C@H](N)[C@H]3O)[C@H](N)C[C@@H]2N)[C@H](N)C[C@@H]1O [TOBRAMYCIN] | 0.13 (≈ 0.278 µM) | > 256 | ≤ 0.06 | 128 (≈ 274 µM) | 128 (≈ 274 µM) | – | – | – | – | – | – | –
17 | GENTAMICIN | 0.13 | > 256 | < 0.06 | 128 | 16 | – | – | inactive | Active | Active | inactive | Dose-dependent effect
